For series [1], the system named is HSC-2. The series is described as follows: Induction of apoptosis in human HSC2 cells irradiated with 4.1 J/cm^2 broad spectrum light assessed as viable cells at 0.5 uM after 24 hrs of irradiation by annexin V-FITC staining. In kind it is functional. The settings on record: HSC-2, light or radiation study, read-out: Activity. The procedure, abridged: (§1)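 HSC-2 cells at 50% confluency in dishes, treated 2 h, then irradiated (4.1 J/cm2 broad spectrum) or kept dark. At intervals, floating and trypsinized cells pooled, washed in cold PBS, resuspended at 1 × 10^6 cells/mL in binding buffer. Stained 15 min in the dark at room temperature with annexin V-FITC and propidium iodide. 1 × 10^4 cells read by flow cytometry (FL1, FL3).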

Series [2] relates to HSC-2. Put plainly: Induction of apoptosis in human HSC2 cells in dark assessed as viable cells at 0.5 uM after 4 hrs of irradiation by annexin V-FITC staining. The settings on record: HSC-2, light or radiation study, read-out: Activity. The class given is functional. The procedure, abridged:
as §1

The subject of series [3] is HSC-2. The series is described as follows: Phototoxicity against human HSC2 cells irradiated with 4.1 J/cm^2 broad spectrum light treated 2 hrs before irradiation measured after 24 hrs by MTT assay. The class given is functional, cell-based. The settings on record: HSC-2, light or radiation study. Put shortly:
(§2)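 HL60 at 15000 cells/well; HSC-2 and HK1 at 3000 cells/well, adhered overnight; phenol-red-free medium with 10% FBS. Compound tested at 0.001–100.0 μM from DMSO stock; controls 0.01% DMSO. After 2 h, irradiated with broad-spectrum light at 6.8 mW/cm2, or dark. After 24 h, MTT 4 h at 37 °C, formazan in DMSO, A570. Three determinations, mean ± SD.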
A general note: Tetrazolium dyes change colour on reduction, which living cells bring about.

Series [4] relates to HSC-2. The series is described as follows: Cytotoxicity against human HSC2 cells after 24 hrs by MTT assay. The settings on record: HSC-2, 24 h. In kind it is functional, cell-based. Put shortly:
as §2

A short description of series [5]: Phototoxicity against human HK1 cells irradiated with 4.1 J/cm^2 broad spectrum light treated 2 hrs before irradiation measured after 24 hrs by MTT assay. In kind it is functional, cell-based. The settings on record: HK-1, light or radiation study. Put shortly: as §2
Series [6] is described as follows: Cellular uptake in human HSC2 cells assessed as intracellular localization in to mitochondria labeled with rhodamine 123 dye at 100 nM by spinning disk confocal microscopy. The class given is ADME. The settings on record: hsc-2, 0.1 µM. Put shortly: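 HSC-2 cells grown on glass coverslips, co-incubated at room temperature for 15–30 min with compound plus probe: ER-Tracker 100 nM, LysoTracker 500 nM or Rh123 100 nM. Rinsed in PBS. XY sections at 0.2 μm imaged; excitation 330–385 nm for ER/Lyso probes, 460–490 nm for Rh123, 520–550 nm for photosensitizer.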

Series [7] concerns HSC-2. Put plainly: Cell cycle arrest in human HSC2 cells irradiated with 4.1 J/cm^2 broad spectrum light assessed as accumulation at G2/M phase at 0.25 uM after 4 hrs by flow cytometry relative to control. In kind it is functional. The procedure, abridged: (§3)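 HSC-2 cells given compound for 2 h, then irradiated with broad-spectrum light (or kept dark). Floating plus trypsinized adherent cells collected at set times after irradiation. Fixed in 70% ice-cold ethanol overnight at 4 °C, then stained 30 min with 20 μg/mL RNase A and 1 μM SYTOX Green. 1 × 10^4 cells read by flow cytometry (488 nm laser, FL1 530/30).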

Series [8] deals with HSC-2. The series is described as follows: Cell cycle arrest in human HSC2 cells irradiated with 4.1 J/cm^2 broad spectrum light assessed as accumulation at G2/M phase at 0.25 uM after 8 hrs by flow cytometry relative to control. The class given is functional. Put shortly:
as §3
A general note: Flow cytometry measures light scatter and fluorescence of single cells or particles in a stream.

For series [9], the system named is HSC-2. The series is described as follows: Cell cycle arrest in human HSC2 cells irradiated with 4.1 J/cm^2 broad spectrum light assessed as accumulation at G2/M phase at 0.25 uM after 12 hrs by flow cytometry relative to control. In kind it is functional. The procedure, abridged:
as §3

The subject of series [10] is HSC-2. The series is described as follows: Cell cycle arrest in human HSC2 cells irradiated with 4.1 J/cm^2 broad spectrum light assessed as accumulation at G1 phase at 0.25 uM after 6 hrs by flow cytometry relative to control. The class given is functional. Put shortly:
as §3

Series [11] concerns HSC-2. Put plainly: Cell cycle arrest in human HSC2 cells in dark assessed as accumulation at G1 phase at 0.25 uM after 12 hrs by flow cytometry relative to control. The class given is functional. Put shortly: as §3
Series [12] deals with HSC-2. Put plainly: Cell cycle arrest in human HSC2 cells irradiated with 4.1 J/cm^2 broad spectrum light assessed as accumulation at sub-G1 phase at 0.25 uM after 2 hrs by flow cytometry relative to control. The class given is functional. Put shortly:
as §3

Series [13] concerns HSC-2. Put plainly: Cell cycle arrest in human HSC2 cells irradiated with 4.1 J/cm^2 broad spectrum light assessed as accumulation at sub-G1 phase at 0.25 uM after 4 hrs by flow cytometry relative to control. The class given is functional. Put shortly:
as §3

Series [14] concerns HSC-2. Put plainly: Cell cycle arrest in human HSC2 cells irradiated with 4.1 J/cm^2 broad spectrum light assessed as accumulation at sub-G1 phase at 0.25 uM after 12 hrs by flow cytometry relative to control. The class given is functional. The procedure, abridged: as §3

Consider `CC1=C(I)C(C)=[N+]2C1=C(CCC(=O)O)c1c(C)c(I)c(C)n1[B-]2(F)F`, for which the viability at 0.5 µM in series [1] was 10.1%; in [2], 97%. Moreover, the values for the IC50 in series [3], in series [4] and in series [5] were 100 nM, above 100000 nM and 570 nM, respectively. Further, the Drug uptake entry in series [6] is “Active”. The Activity is reported as 48.4% in [7]; 48.8% in [8]; 26% in [9]; 26.4% in [10]; 55.2% in series [11]; 3.7% in [12]. The Activity in [13] is on record as 3.7%; in series [14] it was 10.6%.

For the origin of these results see ChEMBL document CHEMBL1156295, “In vitro and in vivo photocytotoxicity of boron dipyrromethene derivatives for photodynamic therapy” (J Med Chem, 2010).
